The subject of experiment [1] is Penicillium decumbens. The experiment can be described thus: Inhibition of Penicillium decumbens alpha-rhamnosidase at 10 mM.
For experiment [2], the system named is Pseudomonas aeruginosa. Description: Antimicrobial activity against Pseudomonas aeruginosa by almar blue assay. The format is functional. Summed up:
(§1)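 Microplate Alamar Blue broth assay: bacteria at 2 × 10⁵ cfu/mL in MHB with 8% Alamar Blue; serial 2-fold compound dilutions in DMSO added (2 µL to 78 µL culture); ceftazidime reference; incubated at 32 °C until growth controls turned pink; fluorescence ex 530/em 590 nm; % inhibition, triplicate averaged; MIC50 and MIC90 interpolated from concentration–inhibition curves.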

The nature of experiment [3]: Inhibition of Saccharomyces cerevisiae alpha glucosidase. Summed up: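 Baker's yeast α-glucosidase (0.2 U/mL solution) in 0.2 M phosphate buffer pH 6.8 was preincubated with compound at 37 °C for 30 min. 2.5 mM p-nitrophenyl α-D-glucopyranoside solution was then added and the mixture incubated 5 min at 37 °C. The reaction was stopped with 0.1 M Na₂CO₃ and A405 read before and after reaction. Percent inhibition was taken against a buffer-only control, with acarbose as positive control, giving IC50 in mM ± SD.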

For experiment [4], the system named is Proteus vulgaris. The experiment can be described thus: Antimicrobial activity against Proteus vulgaris by almar blue assay. Type of experiment: functional. Summed up: as §1
Experiment [5] has as its system Prunus dulcis. Description: Inhibition of almond beta glucosidase at 10 uM.
Experiment [6] relates to Staphylococcus aureus. Description: Antimicrobial activity against Staphylococcus aureus by almar blue assay. The format is functional. Summed up:
as §1

For experiment [7], the system named is Escherichia coli. Description: Antimicrobial activity against Escherichia coli by almar blue assay. Type of experiment: functional. The method in brief:
as §1

In brackets after ≈: the same amount, converted by molar mass. Activity calls are given as the source filed them. The rule behind the calls is not given here.

Consider `C[C@H]1C[C@@H](O)C=CC1=O` [AMPELOMIN A], for which the outcome in experiment [1] and in experiment [5] was inactive. Also, the MIC50 in experiment [2] is 63.5 µM (≈ 8.01 µg/mL); in experiment [4], 51.6 µM (≈ 6.51 µg/mL); in experiment [6], 54.9 µM (≈ 6.93 µg/mL); in experiment [7], 89.9 µM (≈ 11.3 µg/mL). Moreover, the MIC90 in experiment [2] was 1020 µM (≈ 128 µg/mL); in experiment [4], 202 µM (≈ 25.5 µg/mL); in experiment [6] it was 234 µM (≈ 29.5 µg/mL); in experiment [7] it was 265 µM (≈ 33.4 µg/mL). This compound also yielded an IC50 in experiment [3] of 3.59 mM.
Consider `CC(C)(O/N=C(\C(=O)N[C@@H]1C(=O)N2C(C(=O)[O-])=C(C[n+]3ccccc3)CS[C@H]12)c1csc(N)n1)C(=O)O` [CEFTAZIDIME], for which the MIC50 in experiment [2] turned out to be 0.73 µM (≈ 0.399 µg/mL); in experiment [4], 0.18 µM (≈ 0.0984 µg/mL); in experiment [6], 3.11 µM (≈ 1.7 µg/mL); in experiment [7], 0.37 µM (≈ 0.202 µg/mL). The MIC90 in experiment [2] was 3.94 µM (≈ 2.15 µg/mL); in experiment [4] it was 0.21 µM (≈ 0.115 µg/mL); in experiment [6], 14.7 µM (≈ 8.01 µg/mL); in experiment [7], 0.46 µM (≈ 0.251 µg/mL).
As to `C[C@H]1C[C@H](O)[C@@H]2O[C@@H]2[C@H]1O` (relative stereo) [AMPELOMIN B], the outcome in experiment [1] and in experiment [5] was inactive. In experiment [3], this compound gave an IC50 greater than 10 mM.
`Cc1cccc(O)c1C(=O)O[C@H]1[C@H](O)[C@@H](O)[C@@H](C)C[C@@H]1O` (relative stereo) [AMPELOMIN G]: the result in experiment [1] and in experiment [5] was inactive. In addition, the IC50 in experiment [3] was 1.74 mM.
Turning to `C[C@H]1C[C@@H](O)[C@@H](O)C[C@@H]1O` (relative stereo) [AMPELOMIN F], the result in experiment [1] and in experiment [5] was inactive. Besides, the IC50 in experiment [3] was greater than 10 mM.
Consider `C[C@H]1C[C@H](O)[C@H](O)C[C@H]1O` (relative stereo) [AMPELOMIN D], for which the result in experiment [1] and in experiment [5] was inactive. This compound displayed a 50% inhibitory concentration (IC50) in experiment [3] greater than 10 mM.
In turn, `C[C@H]1O[C@H](O[C@H]2[C@H](O)[C@@H](O)[C@@H](O[C@H]3[C@H](O)[C@@H](O)C(O)O[C@@H]3CO)O[C@@H]2CO)[C@H](O)[C@@H](O)[C@@H]1N[C@H]1C=C(CO)[C@@H](O)[C@H](O)[C@H]1O` (stereo partly drawn) [ACARBOSE] yielded an IC50 in experiment [3] of 0.03 mM.
`C[C@H]1C[C@H](O)[C@H](O)C[C@@H]1O` (relative stereo) [AMPELOMIN E]: the outcome in experiment [1] and in experiment [5] was inactive. In experiment [3], this compound displayed a concentration for half-maximal inhibition (IC50) of 5.93 mM.
Turning to `C[C@H]1C[C@H](O)[C@@H](O)C[C@H]1O` (relative stereo) [AMPELOMIN C], the result in experiment [1] and in experiment [5] was inactive. The compound further yielded an IC50 in experiment [3] of 6.12 mM.

As usually defined, the MIC50 is the lowest concentration that inhibits either 50% of growth or 50% of the strains tested, depending on the study. One may read the MIC90 as the lowest concentration that inhibits either 90% of growth or 90% of the strains tested, depending on the study. A high value points to weaker potency. Broadly, the IC50 is the point on the concentration scale where inhibition reaches its midpoint. High values mean a need for much substance, low ones inhibition by little substance.

The values above are taken from ChEMBL document CHEMBL1152323, “Polyoxygenated methyl cyclohexanoids from a terrestrial ampelomyces fungus” (J Nat Prod, 2009).
